Experimental findings from ChEMBL document CHEMBL3351267, “Curcuminoid derivatives enhance telomerase activity in an in vitro TRAP assay” (Bioorg Med Chem Lett, 2014) are described below.

Activity calls are given as the source filed them. The calls are words filed in the database; no cut-off is given here.

Test [1] deals with Telomerase reverse transcriptase (Homo sapiens) (UniProt O14746). Kind of test: Activation of human telomerase activity expressed in HEK293T cells incubated for 30 mins by modified TRAP assay. The test is classed as cell-based. To be noted: HEK-293T. The method in brief: (§1)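 Telomerase came from crude lysate of HEK293T cells transfected with hTERT and hTR plasmids. MTS primer and compound were incubated in telomerase reaction buffer at 30 °C for 30 min, then removed by two phenol–chloroform extractions. Products were ethanol-precipitated, PCR-amplified with FAM-tagged primer, run on 8% non-denaturing acrylamide and phosphorimaged. Accumulated product intensity was averaged over three independent experiments.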
Sequence of Telomerase reverse transcriptase (Homo sapiens) (O14746 whole entry): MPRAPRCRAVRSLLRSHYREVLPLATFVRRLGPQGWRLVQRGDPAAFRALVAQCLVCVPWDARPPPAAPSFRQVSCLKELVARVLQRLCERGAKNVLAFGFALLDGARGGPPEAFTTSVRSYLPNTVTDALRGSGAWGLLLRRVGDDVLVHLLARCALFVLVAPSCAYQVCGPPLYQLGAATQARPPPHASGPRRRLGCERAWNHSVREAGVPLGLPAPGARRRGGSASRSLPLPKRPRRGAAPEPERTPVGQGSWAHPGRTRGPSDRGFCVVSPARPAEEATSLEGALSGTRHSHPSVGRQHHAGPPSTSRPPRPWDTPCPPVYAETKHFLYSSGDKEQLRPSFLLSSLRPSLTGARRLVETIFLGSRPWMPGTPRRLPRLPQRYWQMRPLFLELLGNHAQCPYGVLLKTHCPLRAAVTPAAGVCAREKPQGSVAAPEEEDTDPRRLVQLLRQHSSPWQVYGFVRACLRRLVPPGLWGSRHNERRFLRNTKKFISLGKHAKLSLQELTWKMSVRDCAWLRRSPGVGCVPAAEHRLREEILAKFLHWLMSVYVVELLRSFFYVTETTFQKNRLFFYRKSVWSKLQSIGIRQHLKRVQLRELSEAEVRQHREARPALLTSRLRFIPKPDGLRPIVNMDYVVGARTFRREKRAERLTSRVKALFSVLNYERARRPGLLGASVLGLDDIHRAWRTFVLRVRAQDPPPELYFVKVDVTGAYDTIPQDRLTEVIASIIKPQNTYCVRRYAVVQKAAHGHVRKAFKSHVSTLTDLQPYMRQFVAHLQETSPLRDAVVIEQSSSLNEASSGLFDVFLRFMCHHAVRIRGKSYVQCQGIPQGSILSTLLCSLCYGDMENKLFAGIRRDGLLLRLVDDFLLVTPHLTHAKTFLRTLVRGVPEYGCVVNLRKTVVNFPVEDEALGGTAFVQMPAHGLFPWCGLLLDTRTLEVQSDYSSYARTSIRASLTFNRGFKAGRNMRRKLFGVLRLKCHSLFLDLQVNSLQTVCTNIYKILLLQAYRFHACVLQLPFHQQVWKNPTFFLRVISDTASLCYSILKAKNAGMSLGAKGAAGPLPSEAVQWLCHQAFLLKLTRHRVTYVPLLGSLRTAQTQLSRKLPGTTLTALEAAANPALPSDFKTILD

For test [2] the target is unchanged. As to the kind of experiment: Activation of human telomerase activity expressed in HEK293T cells at 60 uM incubated for 30 mins by modified TRAP assay. The test is classed as cell-based. To be noted: HEK-293T. The gist of the method:
as §1

For test [3] the target is unchanged. As to the kind of experiment: Activation of human telomerase activity expressed in HEK293T cells assessed as increase in telomer products intensity incubated for 30 mins by modified TRAP assay. The test is classed as cell-based. Conditions: HEK-293T. The method in brief:
as §1

For test [4] the target is unchanged. As to the kind of experiment: Activation of human telomerase activity expressed in HEK293T cells assessed as increase in telomer products length incubated for 30 mins by modified TRAP assay. Conditions: HEK-293T. The test is classed as cell-based. The gist of the method:
as §1

For test [5] the target is unchanged. Kind of test: Activation of human telomerase activity expressed in HEK293T cells incubated for 30 mins by modified TRAP assay and phosphorimage analysis. The test is classed as cell-based. To be noted: HEK-293T. The method in brief:
as §1

Test [6] shares this target. Kind of test: Activation of human telomerase activity expressed in HEK293T cells at 60 uM incubated for 30 mins by modified TRAP assay and phosphorimage analysis. The test is classed as cell-based. Conditions: HEK-293T. The method in brief:
as §1

The target is the same in test [7]. As to the kind of experiment: Activation of human telomerase activity expressed in HEK293T cells assessed as increase in telomer products length at 40 uM by modified TRAP assay and phosphorimage analysis. To be noted: HEK-293T, TDE = time-dependent effect. The test is classed as cell-based. The gist of the method:
(§2)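 This was a time course at 40 µM compound, with the compound-free set run in parallel. The telomerase source was lysate of HEK293T cells transfected with hTERT/hTR. Reactions ran at 30 °C, and 100 µl was withdrawn at set times and heat-stopped at 95 °C for 10 min. Products were purified, PCR-amplified with FAM primer, and separated on 8% non-denaturing gel with phosphorimaging. Intensities came from three independent experiments.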

Test [8] has the same target. As to the kind of experiment: Activation of human telomerase activity expressed in HEK293T cells assessed as increase in telomer products intensity at 40 uM by modified TRAP assay and phosphorimage analysis. The test is classed as cell-based. To be noted: HEK-293T, TDE = time-dependent effect. The gist of the method:
as §2

The next test concerns Thermus aquaticus. Kind of test: Inhibition of Thermus aquaticus DNA polymerase at 5 uM.
The target in test [9] is Telomerase reverse transcriptase (Homo sapiens) (UniProt O14746). Kind of test: Activation of human telomerase activity expressed in HEK293T cells at 20 to 60 uM incubated for 30 mins by modified TRAP assay. The test is classed as cell-based. Conditions: HEK-293T. The method in brief: as §1

Turning to `COc1cc(/C=C/C(=O)CC(=O)/C=C/c2ccc(OCCO)c(OC)c2)ccc1OCCO`, in test [1], the result was inactive.

For `COc1cc(CCC(=O)CC(=O)CCc2ccc(O)c(OC)c2)ccc1O`, the result in test [1] was inactive.

The compound `COc1cc(/C=C/C(=O)CC(=O)/C=C/c2ccc(OCCCCC[n+]3ccccc3)c(OC)c2)ccc1O` returned a fold change (FC) in test [2] of 3.

Take `COc1cc(/C=C/C(O)=C/C(=O)/C=C/c2ccc(O)cc2)ccc1O`: the result in test [1] was inactive.

Take `COc1cc(/C=C/C(=O)CC(=O)/C=C/c2ccc(O)cc2)ccc1OCCCCC[n+]1ccccc1`: the fold change (FC) in test [2] was determined as 3.

Regarding `O=C(/C=C/c1ccc(O)cc1)CC(=O)/C=C/c1ccc(O)cc1`, in [1], the outcome was inactive.

For the compound `COc1cc(/C=C/c2cc(/C=C/c3ccc(OCCCCC[n+]4ccccc4)c(OC)c3)on2)ccc1OCCCCC[n+]1ccccc1`, in test [2], the fold change (FC) came to 3.

Consider `COc1cc(/C=C/C(=O)CC(=O)/C=C/c2ccc(OCCCCC[n+]3ccccc3)c(OC)c2)ccc1OCCCCC[n+]1ccccc1`, for which the Activity entry in test [1] is “Dose-dependent effect”; in [3] it was “Dose-dependent effect”; in test [4], “Dose-dependent effect”; in test [5], “Dose-dependent effect”; in test [7] it was “tde”; in test [8], “tde”. For the same compound, the fold change (FC) in test [6] is less than 5; in test [2] it was 5. In addition, the inhibition entry in the test on Thermus aquaticus was “Active”.

As to `COc1cc(CC/C=C/C(=O)CCc2ccc(OCCCCC[n+]3ccccc3)c(OC)c2)ccc1OCCCCC[n+]1ccccc1`, the result in test [9] was inactive.

For the compound `COc1cc(/C=C/C(=O)CC(=O)/C=C/c2ccc(OCCCCC[n+]3ccccc3)cc2)ccc1O`, in test [2], the fold change (FC) came to 3.

Consider `COc1cc(/C=C/C(=O)CC(=O)/C=C/c2ccc(O)c(OC)c2)ccc1O`, for which the result in [1] was inactive.

With `COc1cc(CCC(O)CC(O)CCc2ccc(O)c(OC)c2)ccc1O` (stereo not given), the outcome in test [1] was inactive.
